Data set [1] relates to Human immunodeficiency virus 1. The experiment in a line: Antiviral activity against HIV1 3B infected in human MT4 cells assessed as protection against virus-induced cytopathic effect after 5 days by MTT assay. The format is functional, cell-based. As to conditions: Human immunodeficiency virus 1, 3B, MT4, 120 h. For orientation: Protection from cytopathic effect is a common read-out in antiviral testing.

A short description of data set [2]: Antiviral activity against HIV2 ROD infected in human MT4 cells assessed as protection against virus-induced cytopathic effect after 5 days by MTT assay. Conditions: Human immunodeficiency virus 2, MT4, 120 h. The format is functional, cell-based, Human immunodeficiency virus type 2 (ISOLATE ROD).
The nature of data set [3]: Cytotoxicity against human MT4 cells assessed as decrease in cell viability after 5 days by MTT assay. Format: toxicity, cell-based.
Data set [4] can be described thus: Selectivity index, ratio of CC50 for human MT4 cells to EC50 for HIV1 3B infected in human MT4 cells. Format: toxicity, cell-based. As to conditions: read-out: Ratio CC50/EC50.
A short description of data set [5]: Selectivity index, ratio of CC50 for human MT4 cells to EC50 for HIV2 ROD infected in human MT4 cells. Format: toxicity, cell-based. Conditions: read-out: Ratio CC50/EC50.
The subject of data set [6] is Hepatitis B virus. The experiment in a line: Antiviral activity against HBV ayw1 infected in human HepG2(2.2.15) cells assessed as reduction in viral replication by measuring extracellular viral DNA copy number after 6 days by real-time qPCR method. Format: functional, cell-based. As to conditions: ayw1, HepG2 2.2.15, 144 h. The procedure, abridged:
(§1)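 HepG2 2.2.15 cells (stable line carrying two copies of the HBV ayw1 genome) were seeded at 1.5 × 10^4 cells/well in DMEM with 2% FBS and G418. After 16−24 h, compound was added in triplicate, and medium plus compound was renewed on day 3. On day 6, supernatant was Pronase-treated and extracellular HBV DNA was quantified by TaqMan qPCR against an HBV DNA standard curve to give EC50/EC90. Cell viability was read by MTS uptake to give CC50.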
A general note: In qPCR the cycle at which signal appears reflects the starting amount.

A short description of data set [7]: Cytotoxicity against human HepG2(2.2.15) cells assessed as reduction in cell viability by MTS assay. The format is toxicity, cell-based. Put shortly:
as §1
In general terms: Tetrazolium dyes change colour on reduction, which living cells bring about.

The nature of data set [8]: Selectivity ratio of CC50 for human HepG2(2.2.15) cells to EC50 for reduction in HBV ayw1 extracellular DNA copy number. As to conditions: read-out: Ratio CC50/EC50. The procedure, abridged:
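HepG2 2.2.15 cells (two HBV ayw1 genome copies), 1.5 × 10^4 cells/well in DMEM with 2% FBS and G418; compound dosed in triplicate and medium renewed on day 3. On day 6, Pronase-treated supernatant HBV DNA measured by TaqMan qPCR against a standard curve, giving EC50. MTS uptake gave CC50, and the ratio was calculated from these.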

Data set [9] relates to Hepatitis B virus. The experiment in a line: Antiviral activity against HBV ayw1 infected in human HepG2(2.2.15) cells assessed as reduction in viral replication by measuring intracellular viral DNA copy number after 6 days by real-time qPCR method. The format is functional, cell-based. Conditions: ayw1, HepG2 2.2.15, 144 h. Put shortly:
(§2)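 The protocol was the same as the primary HepG2 2.2.15 assay (triplicate dosing, medium plus compound renewed on day 3, 6-day course). At the end, total intracellular DNA was isolated from the cells and HBV DNA copy number was measured by TaqMan qPCR to give EC50/EC90. CC50 came from MTS viability, and SI was taken as CC50/EC50.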

Data set [10] is described as follows: Selectivity ratio of CC50 for human HepG2(2.2.15) cells to EC50 for reduction in HBV ayw1 intracellular DNA copy number. The format is ADME, cell-based. As to conditions: read-out: Ratio CC50/EC50. Put shortly:
as §2

Data set [11] can be described thus: Chemical stability of the compound in pH 1 phosphate buffer at 2 mg after 1 to 2 hrs by 31P NMR method. Format: physicochemical. The procedure, abridged:
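Prodrug (2.0 mg) dissolved in 0.2 mL acetone-d6 plus 0.3 mL pH 1 buffer (equal parts 0.2 M HCl and 0.2 M KCl); in situ 31P NMR (202 MHz) at 37 °C, spectra recorded every 30 min over 14 h, tracking loss of the diastereomer peaks.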

Data set [12] in a line: Chemical stability of the compound in pH 8 phosphate buffer assessed as parent compound remaining at 2 mg after 14 hrs by 31P NMR method. The format is physicochemical. As to conditions: read-out: Stability. Put shortly: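 Prodrug (2 mg) in 0.2 mL acetone-d6 plus 0.3 mL pH 8 buffer (0.1 M Na2HPO4 adjusted with 0.1 M HCl); in situ 31P NMR (202 MHz) at 37 °C, spectra every 30 min over 14 h; parent remaining followed by diastereomer peak disappearance.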

A short description of data set [13]: Drug metabolism in acetone-d6/pH 7.6 Trizma buffer assessed as baker's yeast carboxypeptidase Y-mediated (S)-2-((((3R,5R)-5-(6-amino-9H-purin-9-yl)tetrahydrofuran-3-yloxy)methyl)oxidophosphorylamino)-4-(isopentyloxy)-4-oxobutanoate formation at 1 mg after 3 hrs by RP-HPLC/mass spectra analysis. As to conditions: saccharomyces cerevisiae, pH 7.6, 3 h. Format: ADME.

Data set [14] is described as follows: Half life in human liver S9 fraction at 100 uM by HPLC-UV method. Format: ADME, subcellular. Put shortly: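 Incubation started by adding human liver S9 fraction (4 mg/mL) at 37 °C; aliquots at 0, 10, 20, 30, 60 min quenched in acetonitrile, centrifuged, supernatant analysed by C18 HPLC with UV at 260 nm; parent peak area versus time 0 gave percent remaining and half-life.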

Data set [15] is described as follows: Half life in human liver microsomes at 0.1 uM in presence of NADPH-regenerating system by HPLC MS/MS method. Format: ADME. Put shortly: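 Pooled liver microsomes preincubated 10 min at 37 °C with NADPH-regenerating system (1 mM NADP, 5 mM G6P, 1 U/mL G6PDHase) in phosphate buffer pH 7.4, 3 mM MgCl2, 1 mM EDTA; compound added at 0.1 μM final; samples at 0, 15, 30, 45, 60 min quenched in acetonitrile/methanol, analysed by HPLC MS/MS.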

What is called EC50 is the midpoint of the concentration-response curve. One may read the CC50 as the concentration at which the toxic effect on the cells reaches its halfway point. By EC90 is commonly meant the point of the concentration-response curve where the effect stands at 90%. One may read the half-life as the time in which the quantity being followed falls by half. `CC(C)CCOC(=O)C[C@H](NP(=O)(CO[C@H]1CO[C@@H](n2cnc3c(N)ncnc32)C1)Oc1ccccc1)C(=O)OCCC(C)C` (some centres not stated): the EC50 in [1] was 21.6 nM; in data set [2] it was 3.6 nM; in data set [6] it was 10 nM; in [9], less than 10 nM. In addition, in data set [3], the CC50 at 120 h was 16900 nM. Besides, the selectivity ratio in data set [4] was 792; in [5] it was 4810; in [8] it was more than 1250; in [10], 8810. Further, the concentration for an effect of 90% (EC90) in data set [6] stood at 980 nM; in data set [9] it was 360 nM. Further, in [7], the CC50 turned out to be 35200 nM. Moreover, the Stability result in [11] is reported as “Unstable”. The remaining at 14 h in data set [12] turned out to be 43%. The Drug metabolism result in data set [13] is “Metabolite_Detected”. This compound also gave a half-life at 100 µM in data set [14] of 12.1 min. Also, the half-life at 0.1 µM in [15] was determined as 8 min.

These data come from ChEMBL document CHEMBL3856288, “Amidate Prodrugs of Deoxythreosyl Nucleoside Phosphonates as Dual Inhibitors of HIV and HBV Replication” (J Med Chem, 2016).
